An excerpt weighted towards active compounds, which were near 2.3% of everything screened.
TRPC4 agonist – opens the mouse TRPC4 cation channel; 0.49% of 310,000 active; HEK293 TRPC4beta/mu-opioid, Fluo4 calcium fluorescence; stronger effect = higher value; Q9QUQ5; AID 2237; B-score at 10 µM;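 active means B-score above 5 SD of library B-scores, and initial fluorescence ratio not above library mean plus 5 SD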;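 further: positive B-score marks a calcium rise read as TRPC4 activation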
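Assay system: HEK293 stable line with TRPC4beta plus mu-opioid receptor; schedule: 45 min room-temperature Fluo4 loading, 110 s read; technique: kinetic Fluo4 calcium fluorescence; evaluation: integrated baseline-normalised fluorescence ratio, converted to per-well B score; controls: buffer (low) and maximal DAMGO (high)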
TRPC6 activator – mouse TRPC6 channel activation; Q61143; HEK293-TRPC6 membrane potential dye fluorescence; stronger effect = higher value; B-score at 10 µM; 0.13% of 310,000 active; AID 2550;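 active means B-score of the integrated fluorescence ratio above library mean plus 3 SD, and starting fluorescence ratio within library mean plus 5 SD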;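 further: higher score means more depolarization so channel activation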
TRPC4 inh – TRPC4 (mouse) channel inhibition; Q9QUQ5; AID 2247; 0.39% of 300,000 active; B-score at 10 µM; HEK293 TRPC4beta/mu-opioid, DAMGO-evoked Fluo4 calcium flux; stronger effect = lower value;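 active means B-score over 3 SD under the library average, no early fluorescence shift, positive overall ratio signal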
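Assay system: TRPC4beta/mu-opioid receptor HEK293 cell line; compound dosing: single concentration per test compound; detection: Fluo4 Ca2+ flux fluorescence; evaluation: per-well B score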
TRPC6 inh – blocks the mouse TRPC6 cation channel. Q61143. HEK293-TRPC6, membrane potential dye, ACh-evoked depolarization; stronger effect = lower value. B-score at 10 µM. 1.1% of 310,000 active. AID 2553;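 active means B-score under library mean minus 3 SD, initial fluorescence not abnormally high, positive integrated signal ratio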;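 further: B-score derived from integrated fluorescence ratio over the kinetic read; more negative B-score means stronger inhibition of depolarization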
TRPC4 potent – TRPC4 (mouse) allosteric potentiation. HEK293 TRPC4beta/mu-opioid, DAMGO EC20, Fluo-4 Ca2+ flux; stronger effect = higher value. B-score at 10 µM. 0.42% of 310,000 active;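 active means B-score of calcium response area above 5 SD of library B-scores, with initial fluorescence ratio within 5 SD of library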;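 further: B-score of integrated fluorescence ratio over time as area under calcium response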
TRPC4 spec 2 – second check of whether TRPC6 inhibitors also affect mouse TRPC4. 42% of 920 active. HEK293 TRPC4/MOR, membrane potential dye fluorescence; channel activated by saturating DAMGO dose. inhibition, % at 10 µM. AID 2776. shares compounds with TRPC6 inh;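 active means compounds whose fluorescence signal differed from control wells by over 3 SD, either direction, in both duplicate plates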
TRPC4 spec – selectivity of TRPC6 inhibitors: effect on mouse TRPC4 | shares compounds with TRPC6 inh | HEK293 TRPC4/mu-opioid, membrane potential fluorescence | activity change, negative = inhibition, % at 10 µM | 61% of 920 active | AID 2777;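 active means rise or fall in signal beyond 3 SD of buffer-only wells in both replicate plates, either sign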;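 further: integrated kinetic ratio of fluorescence range over baseline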
HEK293 MPD ctr 2-1 – second check of TRPC6 inhibitor effects in parental HEK293 cells; shares compounds with TRPC6 inh; 31% of 920 active; signal change vs control, % at 10 µM; parental HEK293 membrane potential dye fluorescence; maximal acetylcholine challenge after compound addition;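 active means membrane potential signal moving either way by over 3 SD of the maximum-effect control, in both duplicate plates, meaning non-specific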
HEK293 MPD ctr-1 – checks TRPC6 inhibitor effects in parental HEK293 cells; shares compounds with TRPC6 inh; parental HEK293 membrane potential dye fluorescence; membrane potential signal change, % at 10 µM; 60% of 920 active; AID 2780;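 active means membrane potential signal shifting up or down by more than 3 SD of buffer-only wells, on both duplicate plates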
HEK293 MPD ctr-2 – parental HEK293 nonspecific activity of TRPC6 modulators. shares compounds with TRPC6 inh. membrane potential signal change, % at 10 µM. membrane potential dye fluorescence. 51% of 2,400 active;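 active means membrane potential signal moves up or down beyond 5 SD from buffer-only wells, on both duplicate plates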
HEK293 MPD ctr 2-2 – second counter-screen for TRPC6 modulators: effect in parental HEK293 cells; 14% of 2,400 active; shares compounds with TRPC6 inh; membrane potential dye fluorescence; after compound, maximal acetylcholine stimulation; inhibition, % at 10 µM;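 active means membrane potential signal drops by more than 5 SD from the mean control signal, in both duplicate plates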;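 further: plate controls were acetylcholine ECmax control wells for no effect and buffer only wells for full effect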
TRPC4 ctr mod – mouse TRPC4 off-target activity of TRPC6 modulators. HEK293 TRPC4/mu-opioid, membrane potential fluorescence. percent change from control (negative = decrease, positive = increase), % at 10 µM. shares compounds with TRPC6 inh. 69% of 2,400 active;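 active means membrane potential signal moved up or down beyond 5 SD of buffer control wells, in both duplicate plates, actives on both sides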;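 further: plate controls were assay buffer wells for no effect and DAMGO maximal-effect wells for full effect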
TRPC4 ctr inh 2 – second selectivity test of TRPC6 modulators against mouse TRPC4. shares compounds with TRPC6 inh. HEK293 TRPC4/mu-opioid, membrane potential dye fluorescence; stimulated with maximal-effect DAMGO. inhibition, % at 10 µM. 55% of 2,400 active. AID 488928;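 active means drop in membrane potential signal beyond 5 SD of the control wells in both duplicate plates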;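 further: TRPC4 counter screen for TRPC6 hits run under conditions tuned for TRPC6 not TRPC4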
TRPC6 block conf – mouse TRPC6 inhibitor confirmation. shares compounds with TRPC6 inh. HEK293-TRPC6, membrane potential dye, ACh-evoked depolarization. inhibition, % at 10 µM. 43% of 3,300 active. AID 488960;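 active means fluorescence ratio falls more than 5 SD below the full-stimulation control mean, in both duplicate runs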;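 further: integrated fluorescence ratio of peak minus minimum over baseline after agonist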
TRPC6 act confirm – confirmation of mouse TRPC6 activators | shares compounds with TRPC6 inh | HEK293-TRPC6 membrane potential dye fluorescence, FDSS | activation, % at 10 µM | 11% of 2,800 active;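 active means ratio signal rise beyond 5 SD above unstimulated control wells' mean, seen in both duplicate runs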;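 further: plate controls were buffer EC0 wells for no effect and acetylcholine ECmax response for full effect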
* hit, by the source's call; i = inactive; nt = not tested or not shown.

SMILES	TRPC4 agonist	TRPC6 activator	TRPC4 inh	TRPC6 inh	TRPC4 potent	HEK293 MPD ctr-2	HEK293 MPD ctr 2-2	TRPC4 ctr mod	TRPC4 ctr inh 2	TRPC6 block conf	TRPC6 act confirm	others
CC1(C)SC2c3ccccc3C(=O)N2[C@@H]1C(=O)NCCCN1CCOCC1 (stereo partly specified)	i	i	i	-5.13*	i	i	i	11.0%*	i	i	nt
CCOc1ccc(NC(=O)CC2C(=O)N(CC)C(=S)N2CCN2CCOCC2)cc1 (stereo unspecified)	i	i	i	i	i	nt	nt	nt	nt	nt	nt
CCC1(CC)C(=O)NC(=O)NC1=NCCc1ccc(O)cc1	i	i	i	i	i	nt	nt	nt	nt	nt	nt
CCOC(=O)c1cnc2ccc(OCC)cc2c1NCCN1CCOCC1	i	i	i	-5.2*	i	i	i	i	41.0%*	i	i
Cc1cc([N+](=O)[O-])c(NCCCCCCO)c([N+](=O)[O-])c1	i	i	i	i	i	nt	nt	nt	nt	nt	nt
CCN(CC)CCCNC(=O)c1ccc2c(Cl)c3c(nc2c1)CCCC3	i	i	i	i	i	nt	nt	nt	nt	nt	nt
Nc1cccc(C(=O)NCCNC(=O)c2cccc(N)c2)c1	i	i	i	-7.09*	i	nt	nt	nt	nt	i	i	TRPC4 spec 2=i;TRPC4 spec=i;HEK293 MPD ctr 2-1=i;HEK293 MPD ctr-1=i
O=C(Cn1c(-c2ccccc2)c[n+]2ccsc12)c1ccccc1	i	i	-11*	-5.29*	i	i	i	16.5%*	57.5%*	i	i
CCCCc1nc2ccccc2c(N)c1CCC (tested in a mixture with another compound)	i	i	-6*	-7.63*	i	nt	nt	nt	nt	59.2%*	i	TRPC4 spec 2=15.0%*;TRPC4 spec=i;HEK293 MPD ctr 2-1=i;HEK293 MPD ctr-1=0.7%*
CCOC(=O)c1cnc(SCC(C)C)nc1N	i	i	i	i	i	nt	nt	nt	nt	nt	nt
CCN(CC)S(=O)(=O)c1ccc(NN=C2CCN(C)CC2)c([N+](=O)[O-])c1	i	i	i	-7.17*	i	-83.0%*	i	-19.5%*	39.0%*	i	i
CCOC(=O)/C(N=Nc1ccc(Cl)cc1)=C(/O)c1ccc([N+](=O)[O-])cc1	i	i	i	i	i	nt	nt	nt	nt	nt	nt
COc1ccc(C(C)n2c(C)c3c(C)nnc(C)c3c2C)cc1 (stereo unspecified)	i	i	i	-8.12*	i	-219.5%*	i	-30.0%*	65.0%*	i	i
CCOC(=O)c1cn(CC)c2ccc(Br)cc2c1=O	i	i	i	-5.97*	i	-106.0%*	i	-16.5%*	i	i	i
CC(=O)N1CCN(c2ccnc3cc(Cl)ccc23)CC1	i	i	i	i	i	nt	nt	nt	nt	nt	nt
COc1ccc(CCNCC(O)COc2cccc(Br)c2)cc1 (stereo unspecified)	i	i	i	-5.46*	i	186.0%*	i	29.5%*	49.5%*	i	nt
COCCCNc1nc2nonc2nc1NCCSC	i	i	i	i	i	nt	nt	nt	nt	nt	nt
COc1ccc(CNC(=O)COC(=O)C2CCN(S(=O)(=O)c3ccccc3C(F)(F)F)CC2)cc1	i	i	i	i	i	nt	nt	nt	nt	nt	nt
O=C(C1CCCN(Cc2ccc(F)cc2)C1)N1CCCCC1 (stereo unspecified)	i	i	i	i	i	nt	nt	nt	nt	nt	nt
S=c1[nH]nc(COc2ccccc2)n1/N=C/c1ccc(Br)cc1	i	i	i	i	i	nt	nt	nt	nt	nt	nt
Cn1c(=O)n(Cc2ccc(F)cc2)c(=O)c2c1nc1n2CCCN1Cc1ccccc1	i	i	i	-5.1*	i	i	i	i	i	i	i
O=C(Nc1ccccc1Oc1cccnc1)C1CCCN(Cc2ccc(F)cc2)C1 (stereo unspecified)	i	i	-6*	-6.39*	i	175.5%*	i	31.0%*	45.5%*	i	nt
CC1CCCN(S(=O)(=O)c2ccc(NC(=O)CNC3CCCC3)cc2)C1 (stereo unspecified)	i	i	i	-6.71*	i	nt	nt	nt	nt	i	i	TRPC4 spec 2=54.0%*;TRPC4 spec=i;HEK293 MPD ctr 2-1=i;HEK293 MPD ctr-1=3.2%*
O=C(Nc1ccc(F)cc1)c1ccc2nc[nH]c2c1	i	i	i	i	i	nt	nt	nt	nt	nt	nt
CCOc1ccc(Nc2cc(C)nc3ccc(C)cc23)cc1	i	i	i	-6.41*	i	-135.0%*	i	-29.0%*	58.0%*	50.0%*	i
c1ccc(-c2csc(NC3CCCCC3)n2)cc1	i	i	i	i	i	nt	nt	nt	nt	nt	nt
COc1cc2[nH]c3c(OC)ncnc3c2cc1OC	i	i	i	i	i	nt	nt	nt	nt	nt	nt
O=C(CN1CCCC1)N1CCCc2c1c(=O)oc1ccc(OCc3ccccc3)cc21	i	i	i	-6.51*	i	i	i	i	70.5%*	i	i
Cc1ccc(-c2c[n+](Cc3cccc(Cl)c3)c3n2CCC3)cc1	i	i	-6*	-5.13*	i	-147.0%*	i	-23.5%*	83.5%*	i	i
O=C(Cn1nnc(-c2ccccc2)n1)c1ccccc1	i	i	i	i	i	nt	nt	nt	nt	nt	nt
